Results as given in paper PMC3858174 (Bioorganic & medicinal chemistry, 2013).

Assays:
Adrenergic α1A = target: T1, Adrenergic α1A (Homo sapiens, UniProt P35348); assay: NIMH-PDSP binding assay, Adrenergic α1A
T1 sequence (P35348 1-466): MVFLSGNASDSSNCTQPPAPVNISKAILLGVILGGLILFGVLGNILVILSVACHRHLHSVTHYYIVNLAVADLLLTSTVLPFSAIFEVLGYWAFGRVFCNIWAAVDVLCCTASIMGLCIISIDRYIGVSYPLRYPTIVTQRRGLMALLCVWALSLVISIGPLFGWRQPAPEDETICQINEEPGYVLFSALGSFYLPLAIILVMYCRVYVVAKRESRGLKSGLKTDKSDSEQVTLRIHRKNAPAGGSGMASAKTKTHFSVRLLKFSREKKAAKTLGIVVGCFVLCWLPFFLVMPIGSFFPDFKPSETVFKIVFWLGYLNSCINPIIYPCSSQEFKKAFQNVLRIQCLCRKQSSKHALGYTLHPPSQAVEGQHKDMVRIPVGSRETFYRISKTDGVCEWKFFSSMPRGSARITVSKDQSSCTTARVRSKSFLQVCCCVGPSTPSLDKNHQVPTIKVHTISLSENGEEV

BZP Rat Brain Site = assay: NIMH-PDSP binding assay, BZP Rat Brain Site; conditions: read-out: Ki BZP Rat Brain Site
Dopamine2 = Dopamine2 (Homo sapiens, UniProt P14416); assay: NIMH-PDSP binding assay, Dopamine2
Dopamine2, sequence (P14416 whole entry): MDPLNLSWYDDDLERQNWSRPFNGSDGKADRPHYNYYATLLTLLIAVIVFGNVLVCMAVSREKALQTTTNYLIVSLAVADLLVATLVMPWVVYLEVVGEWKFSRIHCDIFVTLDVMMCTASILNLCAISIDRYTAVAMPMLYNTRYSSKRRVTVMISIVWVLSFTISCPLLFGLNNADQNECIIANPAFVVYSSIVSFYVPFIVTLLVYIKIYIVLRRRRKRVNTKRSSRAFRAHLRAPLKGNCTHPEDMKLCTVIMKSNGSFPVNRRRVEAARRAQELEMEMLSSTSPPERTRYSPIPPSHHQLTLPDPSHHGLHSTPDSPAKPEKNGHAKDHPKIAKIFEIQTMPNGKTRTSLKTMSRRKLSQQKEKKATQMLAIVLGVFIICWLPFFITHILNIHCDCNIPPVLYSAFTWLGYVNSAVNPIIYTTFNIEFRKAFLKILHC

Dopamine3 = Dopamine3 (Homo sapiens, UniProt P35462); assay: NIMH-PDSP binding assay, Dopamine3
Dopamine3, sequence (P35462 whole entry): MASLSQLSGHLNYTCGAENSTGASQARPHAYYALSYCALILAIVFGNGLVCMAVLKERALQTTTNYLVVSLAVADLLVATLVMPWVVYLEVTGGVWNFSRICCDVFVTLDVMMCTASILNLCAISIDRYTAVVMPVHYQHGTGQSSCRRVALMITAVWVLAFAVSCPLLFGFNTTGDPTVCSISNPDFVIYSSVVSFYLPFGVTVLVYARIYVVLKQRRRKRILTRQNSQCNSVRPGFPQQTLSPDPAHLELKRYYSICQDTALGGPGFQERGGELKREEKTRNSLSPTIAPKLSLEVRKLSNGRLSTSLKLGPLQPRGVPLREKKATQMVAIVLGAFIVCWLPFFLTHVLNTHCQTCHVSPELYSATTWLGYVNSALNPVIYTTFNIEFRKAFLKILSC

5HT7 = 5HT7 (Homo sapiens, UniProt P34969); assay: NIMH-PDSP binding assay, 5HT7
5HT7, sequence (P34969 whole entry, species assumed): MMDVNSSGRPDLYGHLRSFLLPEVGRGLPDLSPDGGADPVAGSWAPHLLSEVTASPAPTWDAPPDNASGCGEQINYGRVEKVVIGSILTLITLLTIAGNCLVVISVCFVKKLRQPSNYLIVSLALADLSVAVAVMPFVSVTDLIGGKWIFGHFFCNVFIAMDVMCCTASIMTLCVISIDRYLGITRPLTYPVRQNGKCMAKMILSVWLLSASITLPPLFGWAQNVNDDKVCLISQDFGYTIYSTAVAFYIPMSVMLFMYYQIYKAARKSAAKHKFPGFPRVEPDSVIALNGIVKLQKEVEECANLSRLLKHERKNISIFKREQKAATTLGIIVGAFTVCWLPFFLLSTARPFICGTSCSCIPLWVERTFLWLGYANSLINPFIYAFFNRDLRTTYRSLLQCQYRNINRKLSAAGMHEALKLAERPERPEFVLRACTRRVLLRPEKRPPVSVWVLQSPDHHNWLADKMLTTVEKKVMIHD

5-HT1AR [1] = conditions: 5-HT1AR-rich regions such as hippocampus, amygdala, cortex and cingulate regions; cited from earlier work
[2] = logPo/w by shake flask method; format: physicochemical
Stability of formulation = format: physicochemical; conditions: 10% ethanol-90% saline; analytical HPLC and radio-TLC
5-HT1AR [3] = assay: PET imaging in anesthetized baboon; format: in vivo, baboon (Papio anubis)
In short: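 Two fasted male baboons: ketamine 10 mg/kg im, then 1.5–2.0% isoflurane via endotracheal tube, core temperature held at 37 °C. Saline iv line and arterial line placed. 10 min transmission scan, then 111 ± 18 MBq radiotracer as iv bolus. 3-D emission data collected for 180 min. MRI-coregistered regions of interest, left and right averaged.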

**Q.** Which “less affinity for α1A AR in comparison to 5-HT1AR” value (Adrenergic α1A) does the source give for `COc1ccccc1N1CCN(CCCCn2ncc(=O)n(C)c2=O)CC1` [CUMI-101] here?
**A.** The value was 45 fold.

**Q.** What about the Ki (BZP Rat Brain Site) of the same compound?
**A.** The Ki was greater than 10 µM.

**Q.** And the “Ki Dopamine2” value (Dopamine2)?
**A.** Its value is “did not show any significant binding”.

**Q.** What about the “Ki Dopamine3” value (Dopamine3) of the same compound?
**A.** The value was “did not show any significant binding”.

**Q.** With `Cn1c(=O)cnn(CCCCN2CCN(c3ccccc3OCCF)CC2)c1=O` [FECUMI-101, 2-(4-(4-(2-(2-fluoroethoxy)phenyl)piperazin-1-yl)butyl)-4-methyl-1,2,4-triazine-3,5(2H,4H)-dione] as the compound, how does the “selectivity to 5-HT1A over 5-HT7” value (5HT7) read?
**A.** The value was 172 fold.

**Q.** Which “lower BPF in comparison with [11C]WAY-100635 scans” value (5-HT1AR [1]) does the source give for `Cn1c(=O)cnn(CCCCN2CCN(c3ccccc3O[11CH3])CC2)c1=O` [[^11C]CUMI-101] here?
**A.** The value was ~ 50%.

**Q.** For `Cn1c(=O)cnn(CCCCN2CCN(c3ccccc3OCC[18F])CC2)c1=O` [[^18F]FECUMI-101, [18F]2-(4-(4-(2-(2-fluoroethoxy)phenyl)piperazin-1-yl)butyl)-4-methyl-1,2,4-triazine-3,5(2H,4H)-dione], which logPo/w [2] is on record?
**A.** The logPo/w was 1.2.

**Q.** And the “Stability of radioproduct in formulation, no significant de[18F]fluorination” value (Stability of formulation)?
**A.** The value was “up to 4 h”.

**Q.** What about the BBB penetration (5-HT1AR [3]; anesthetized baboon, 111 ± 18 MBq i.v.) of the same compound?
**A.** The BBB penetration was “penetrates the BBB”.

**Q.** What about the “in vivo radio[18F]defluorination (skull image)” value (5-HT1AR [3]; baboon PET) of the same compound?
**A.** Its value is “No skull image”.
